From ChEMBL document CHEMBL1131295, “Design of peptidomimetics that inhibit the association of phosphatidylinositol 3-kinase with platelet-derived growth factor-beta receptor and possess cellular activity” (J Med Chem, 1998)
Where a SMILES comes first, the peptide text is derived from it. [ ]: non-standard residue; d: D form. F2Pmp = N[C@@H](Cc1ccc(C(F)(F)P(=O)(O)O)cc1)C(=O)O; Pmp = N[C@@H](Cc1ccc(CP(=O)(O)O)cc1)C(=O)O; pY = N[C@@H](Cc1ccc(OP(=O)(O)O)cc1)C(=O)O; Nle = CCCC[C@H](N)C(=O)O

Target: Tyrosine-protein kinase ABL1 (Homo sapiens) (UniProt P00519)
Sequence (P00519 whole entry, the tested form may be a part): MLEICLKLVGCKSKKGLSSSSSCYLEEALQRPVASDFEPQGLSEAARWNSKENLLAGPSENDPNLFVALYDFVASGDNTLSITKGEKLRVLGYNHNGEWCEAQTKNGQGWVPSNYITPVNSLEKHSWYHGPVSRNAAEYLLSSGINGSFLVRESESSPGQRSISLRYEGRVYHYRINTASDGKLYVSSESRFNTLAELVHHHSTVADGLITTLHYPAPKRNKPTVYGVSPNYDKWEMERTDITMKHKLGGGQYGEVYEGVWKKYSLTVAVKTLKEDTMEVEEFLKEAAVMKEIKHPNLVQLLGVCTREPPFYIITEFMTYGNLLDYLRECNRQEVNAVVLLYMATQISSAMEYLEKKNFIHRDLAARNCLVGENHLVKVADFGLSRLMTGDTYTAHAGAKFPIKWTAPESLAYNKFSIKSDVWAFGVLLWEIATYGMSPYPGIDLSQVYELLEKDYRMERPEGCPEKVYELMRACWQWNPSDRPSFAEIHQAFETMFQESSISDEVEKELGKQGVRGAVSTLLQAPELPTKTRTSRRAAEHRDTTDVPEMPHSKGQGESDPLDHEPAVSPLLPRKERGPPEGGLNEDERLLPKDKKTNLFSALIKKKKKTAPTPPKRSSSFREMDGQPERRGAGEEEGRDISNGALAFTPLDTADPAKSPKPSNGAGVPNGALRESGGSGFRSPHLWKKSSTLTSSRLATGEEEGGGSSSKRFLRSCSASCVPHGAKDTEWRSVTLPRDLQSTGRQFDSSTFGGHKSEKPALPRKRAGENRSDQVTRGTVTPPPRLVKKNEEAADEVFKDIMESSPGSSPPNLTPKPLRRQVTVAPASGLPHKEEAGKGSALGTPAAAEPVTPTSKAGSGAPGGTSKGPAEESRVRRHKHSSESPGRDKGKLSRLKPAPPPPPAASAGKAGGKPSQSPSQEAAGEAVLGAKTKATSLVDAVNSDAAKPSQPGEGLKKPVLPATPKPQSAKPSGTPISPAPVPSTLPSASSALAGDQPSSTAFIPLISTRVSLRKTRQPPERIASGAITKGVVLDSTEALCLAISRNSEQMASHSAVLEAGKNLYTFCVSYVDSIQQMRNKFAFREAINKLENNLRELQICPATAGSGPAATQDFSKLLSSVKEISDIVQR
Experiment: Affinity for SH2 domain of abl expressed in Sf9 insect cells
Conditions: concentration not given here

| inhibition [%] | SMILES |
| --- | --- |
| 60 | CSCC[C@H](NC(=O)[C@@H]1CCCN1C(=O)[C@@H](NC(=O)[C@@H](N)Cc1ccc(OP(=O)(O)O)cc1)C(C)C)C(=O)N[C@@H](CC(C)C)C(=O)O (H-[pY]VPML-OH) |

Tested on: not listed separately
Experiment: Binding affinity against p85 C-terminal SH2 domain to platelet-derived growth factor receptor beta using [35S]GST as radioligand
Conditions: not given
In short: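 Recombinant [35S]-labelled GST-p85 C-terminal SH2 fusion (E. coli, IPTG 1 mM, trans-35S label) binding to bead-bound Sf9-expressed PDGF-β receptor tyrosine kinase domain, prephosphorylated with 1 mM ATP, 10 mM MnCl2, 5 mM MgCl2.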

| SMILES | IC50 [nM] |
| --- | --- |
| CSCC[C@H](NC(=O)[C@@H]1CCCN1C(=O)[C@@H](NC(=O)[C@@H](N)Cc1ccc(C(F)(F)P(=O)(O)O)cc1)C(C)C)C(=O)N[C@@H](CC(C)C)C(=O)O (H-[F2Pmp]VPML-OH) | 945 |
| CCCCCN(CCCCC)C(=O)[C@H](C)NC(=O)[C@@H](NC(=O)[C@H](Cc1ccc(OP(=O)(O)O)cc1)NC(C)=O)C(C)C | 3320 |
| CSCC[C@H](NC(=O)[C@@H]1CCCN1C(=O)[C@@H](NC(=O)[C@H](Cc1ccc(C(F)(F)P(=O)(O)O)cc1)NC(C)=O)C(C)C)C(N)=O (Ac-[F2Pmp]VPM-NH2) | 1450 |
| CSCC[C@H](NC(=O)[C@@H]1CCCN1C(=O)[C@@H](NC(=O)[C@H](Cc1ccc(OP(=O)(O)O)cc1)NC(C)=O)C(C)C)C(=O)N[C@@H](CC(C)C)C(N)=O (Ac-[pY]VPML-NH2) | 160 |
| CSCC[C@H](NC(=O)[C@@H]1CCCN1C(=O)[C@@H](NC(=O)[C@@H](N)Cc1ccc(OP(=O)(O)O)cc1)C(C)C)C(=O)O (H-[pY]VPM-OH) | 6850 |
| CC(=O)N[C@@H](Cc1ccc(OP(=O)(O)O)cc1)C(=O)N[C@H](C(=O)N[C@@H](C)C(=O)NCCc1ccccc1)C(C)C | > 100000 |
| CCCCN(CC(N)=O)C(=O)[C@@H](C)NC(=O)[C@@H](NC(=O)[C@H](Cc1ccc(OP(=O)(O)O)cc1)NC(C)=O)C(C)C | 2500 |
| CCCCCN(CCCCC)C(=O)[C@@H](C)NC(=O)[C@@H](NC(=O)[C@H](Cc1ccc(OP(=O)(O)O)cc1)NC(C)=O)C(C)C | 220 |
| CSCC[C@H](NC(=O)[C@H](CC(=O)O)NC(=O)[C@H](CCSC)NC(=O)[C@@H](N)Cc1ccc(OP(=O)(O)O)cc1)C(=O)N[C@@H](CO)C(=O)O (H-[pY]MDMS-OH) | 520 |
| CC(=O)N[C@@H](Cc1ccc(OP(=O)(O)O)cc1)C(=O)N[C@H](C(=O)N[C@H](C)C(=O)NCCc1ccccc1)C(C)C | 37600 |
| CSCC[C@H](NC(=O)[C@@H]1CCCN1C(=O)[C@@H](NC(=O)[C@@H](N)Cc1ccc(CP(=O)(O)O)cc1)C(C)C)C(=O)N[C@@H](CC(C)C)C(=O)O (H-[Pmp]VPML-OH) | 8700 |
| CC(=O)N[C@@H](Cc1ccc(OP(=O)(O)O)cc1)C(=O)N[C@H](C(=O)N[C@@H](C)C(=O)NCCC1CCCCC1)C(C)C | > 100000 |
| CC(=O)N[C@@H](Cc1ccc(OP(=O)(O)O)cc1)C(=O)N[C@H](C(=O)N[C@H](C)C(=O)NCCC1CCCCC1)C(C)C | 19000 |
| CCCCCCN(CCCCCC)C(=O)[C@H](C)NC(=O)[C@@H](NC(=O)[C@H](Cc1ccc(OP(=O)(O)O)cc1)NC(C)=O)C(C)C | 2500 |
| CSCC[C@H](NC(=O)[C@@H]1CCCN1C(=O)[C@@H](NC(=O)[C@H](Cc1ccc(OP(=O)(O)O)cc1)NC(C)=O)C(C)C)C(=O)N[C@@H](CC(C)C)C(=O)O (Ac-[pY]VPML-OH) | 180 |
| CCCCCCN(CCCCCC)C(=O)[C@@H](C)NC(=O)[C@@H](NC(=O)[C@H](Cc1ccc(OP(=O)(O)O)cc1)NC(C)=O)C(C)C | 76 |
| CCCCN(CCCC)C(=O)[C@H](C)NC(=O)[C@@H](NC(=O)[C@H](Cc1ccc(OP(=O)(O)O)cc1)NC(C)=O)C(C)C | 5700 |
| CCCCN(CCCC)C(=O)[C@@H](C)NC(=O)[C@@H](NC(=O)[C@H](Cc1ccc(OP(=O)(O)O)cc1)NC(C)=O)C(C)C | 478 |
| CSCC[C@H](NC(=O)[C@@H]1CCCN1C(=O)[C@@H](NC(=O)[C@@H](N)Cc1ccc(OP(=O)(O)O)cc1)C(C)C)C(=O)N[C@@H](CC(C)C)C(N)=O (H-[pY]VPML-NH2) | 400 |
| CSCC[C@H](NC(=O)[C@@H]1CCCN1C(=O)[C@@H](NC(=O)[C@H](Cc1ccc(OP(=O)(O)O)cc1)NC(C)=O)C(C)C)C(N)=O (Ac-[pY]VPM-NH2) | 264 |
| CSCC[C@H](NC(=O)[C@@H]1CCCN1C(=O)[C@@H](NC(=O)[C@@H](N)Cc1ccc(OP(=O)(O)O)cc1)C(C)C)C(N)=O (H-[pY]VPM-NH2) | 485 |
| CSCC[C@H](NC(=O)[C@@H]1CCCN1C(=O)[C@@H](NC(=O)[C@@H](N)Cc1ccc(OP(=O)(O)O)cc1)C(C)C)C(=O)N[C@@H](CC(C)C)C(=O)O (H-[pY]VPML-OH) | 445 |
| CCCCCCCCN(CCCCCCCC)C(=O)[C@H](C)NC(=O)[C@@H](NC(=O)[C@H](Cc1ccc(OP(=O)(O)O)cc1)NC(C)=O)C(C)C | 3470 |
| CCCC[C@H](NC(=O)[C@@H]1CCCN1C(=O)[C@@H](NC(=O)[C@@H](N)Cc1ccc(OP(=O)(O)O)cc1)C(C)C)C(=O)N[C@@H](CC(C)C)C(=O)O (H-[pY]VP[Nle]L-OH) | 1360 |
| CCCCCNC(=O)[C@H](C)NC(=O)[C@@H](NC(=O)[C@H](Cc1ccc(OP(=O)(O)O)cc1)NC(C)=O)C(C)C | 16100 |
| CCCCCCN(CCCCCC)C(=O)[C@H](C)NC(=O)[C@@H](NC(=O)[C@H](Cc1ccc(C(F)(F)P(=O)(O)O)cc1)NC(C)=O)C(C)C | 446 |
| CCCCCN(CCCCC)C(=O)[C@H](C)NC(=O)[C@@H](NC(=O)[C@H](Cc1ccc(C(F)(F)P(=O)(O)O)cc1)NC(C)=O)C(C)C | 372 |
| CCCCCNC(=O)C(C)NC(=O)[C@@H](NC(=O)[C@H](Cc1ccc(OP(=O)(O)O)cc1)NC(C)=O)C(C)C (single isomer, unassigned) | 4560 |

Target: Proto-oncogene tyrosine-protein kinase Src (Homo sapiens, UniProt P12931)
Sequence (P12931 2-536 limits assumed): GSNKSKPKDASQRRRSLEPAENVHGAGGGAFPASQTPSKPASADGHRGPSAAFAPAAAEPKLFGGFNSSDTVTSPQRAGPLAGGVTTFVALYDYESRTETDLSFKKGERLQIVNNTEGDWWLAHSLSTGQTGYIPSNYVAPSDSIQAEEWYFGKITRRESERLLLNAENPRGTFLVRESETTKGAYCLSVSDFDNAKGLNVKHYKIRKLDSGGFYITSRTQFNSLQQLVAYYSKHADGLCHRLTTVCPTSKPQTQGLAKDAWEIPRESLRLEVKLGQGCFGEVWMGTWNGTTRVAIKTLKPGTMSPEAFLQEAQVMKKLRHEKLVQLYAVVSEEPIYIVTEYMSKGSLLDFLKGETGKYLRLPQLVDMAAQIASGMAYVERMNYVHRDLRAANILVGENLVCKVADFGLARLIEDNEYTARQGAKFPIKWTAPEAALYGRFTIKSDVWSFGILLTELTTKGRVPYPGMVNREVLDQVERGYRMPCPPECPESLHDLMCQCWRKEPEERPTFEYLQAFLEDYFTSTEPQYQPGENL
Experiment: Affinity for SH2 domain of src in Sf9 insect cells
Conditions: not given

| IC50 [µM] | SMILES |
| --- | --- |
| 5.9 | CSCC[C@H](NC(=O)[C@@H]1CCCN1C(=O)[C@@H](NC(=O)[C@H](Cc1ccc(OP(=O)(O)O)cc1)NC(C)=O)C(C)C)C(=O)N[C@@H](CC(C)C)C(=O)O (Ac-[pY]VPML-OH) |
| 12.7 | CSCC[C@H](NC(=O)[C@@H]1CCCN1C(=O)[C@@H](NC(=O)[C@@H](N)Cc1ccc(OP(=O)(O)O)cc1)C(C)C)C(=O)N[C@@H](CC(C)C)C(=O)O (H-[pY]VPML-OH) |
| > 10 | CCCC[C@H](NC(=O)[C@@H]1CCCN1C(=O)[C@@H](NC(=O)[C@@H](N)Cc1ccc(OP(=O)(O)O)cc1)C(C)C)C(=O)N[C@@H](CC(C)C)C(=O)O (H-[pY]VP[Nle]L-OH) |
